Columns and labels:
[1] = organism: Rattus norvegicus; test: Effect of specific activity of compound on biodistribution in rats heart 1 hr after injection at the dose of 2.5 mg value expressed in average % dose per organ; value may range from 0.34 to 0.42; type: ADME, organism-based; conditions: in vivo
In short: (§1)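 Rats received an intravenous injection of the I-125 labeled diamine with added unlabeled carrier (6.25, 2.5, 0.25 or 0.025 mg per dose). At 1 h, organs were counted. Percent dose per organ came from comparing tissue radioactivity with diluted aliquots of the injected dose. Values are the average and range of 3 rats. Brain/blood ratio was taken from % dose per gram, calculated using mean organ weights (brain 1.65 g; blood 18 g).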

[2] = organism: Rattus norvegicus; test: Effect of specific activity of compound on biodistribution in rats thyroid 1 hr after injection at the dose of 6.25 mg value expressed in average % dose per organ; value may range from 0.09 to 0.11; type: ADME, organism-based, Thyroid gland; conditions: in vivo; in short: as §1
[3] = organism: Rattus norvegicus; test: Effect of specific activity of compound on biodistribution in rats blood 1 hr after injection at the dose of 2.5 mg value expressed in average % dose per organ; value may range from 0.58 to 0.71; type: ADME, organism-based; conditions: in vivo; in short: as §1
[4] = Biodistribution of [125I]- compound in a monkey spleen. 1 hr after intravenous injection. the value expressed in%dose/organ; conditions: simiiformes, in vivo
[5] = tested on: Rattus norvegicus; test: Biodistribution of I-125 labeled compound in rat liver, 2 min after intravenous injection. value expressed in average % dose per organ; value may range from 7.90 to 10.6; type: ADME, organism-based; conditions: in vivo
[6] = tested on: Rattus norvegicus; test: Biodistribution of I-125 labeled compound in rat brain to blood ratio, 1 hr after intravenous injection. value expressed in % dose per gram ratio; type: ADME, organism-based
In short: (§2)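 Rats given I-125 diamine iv; tissue activity at 2 min or 1 h compared with diluted injected-dose aliquots. % dose per gram approximated as % dose per organ divided by mean organ weight (brain 1.65 g; blood 18 g). Ratio taken from the per-gram values.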

[7] = organism: Rattus norvegicus; test: Effect of specific activity of compound on biodistribution in rats liver 1 hr after injection at the dose of 6.25 mg value expressed in average % dose per organ; value may range from 16.5 to 17.2; type: ADME, organism-based; conditions: in vivo; in short: as §1
[8] = organism: Rattus norvegicus; test: Effect of specific activity of compound on biodistribution in rats muscle 1 hr after injection at the dose of 0.25 mg value expressed in average % dose per organ; value may range from 11.0 to 13.4; type: ADME, organism-based, Muscle tissue; conditions: in vivo; in short: as §1
[9] = organism: Rattus norvegicus; test: Effect of specific activity of compound on biodistribution in rats thyroid after injection at the dose of 0.025 mg value expressed in average % dose per organ; value may range from 0.15 to 0.17; type: ADME, organism-based, Thyroid gland; conditions: in vivo; in short: as §1
[10] = tested on: Rattus norvegicus; test: Biodistribution of I-125 labeled compound in rat lungs, 1 hr after intravenous injection. value expressed in average % dose per organ; value may range from 10.6 to 15.1; type: ADME, organism-based, Lung; conditions: in vivo
[11] = organism: Rattus norvegicus; test: Effect of specific activity of compound on biodistribution in rats brain after injection at the dose of 0.025 mg value expressed in average % dose per organ; value may range from 1.39 to 1.56; type: ADME, organism-based; conditions: in vivo; in short: as §1
[12] = Biodistribution of […] compound in a monkey heart. 1 hr after intravenous injection. the value expressed in%dose/organ; type: ADME, organism-based; conditions: simiiformes, in vivo
In short: (§3)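 Monkey sedated with ketamine and anesthetized with nembutal, then given ~100 μCi [125I] label (~7 mCi/mg) intravenously. Killed 1 h later by nembutal overdose. Organs dissected, weighed and counted. % dose per organ found against diluted injected-dose aliquots; % dose per gram also reported; brain/blood from per-gram values. Single animal.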

[13] = tested on: Rattus norvegicus; test: Biodistribution of I-125 labeled compound in rat brain, 1 hr after intravenous injection. value expressed in average % dose per organ; value may range from 1.71 to 2.54; type: ADME, organism-based; conditions: in vivo
[14] = tested on: Rattus norvegicus; test: Biodistribution of I-125 labeled compound in rat heart, 1 hr after intravenous injection. value expressed in average % dose per organ; value may range from 0.97 to 1.26; type: ADME, organism-based; conditions: in vivo
[15] = Biodistribution of […] compound in a monkey bone. 1 hr after intravenous injection. the value expressed in %dose/organ; type: ADME, organism-based, Bone element; conditions: simiiformes, in vivo; in short: as §3
[16] = organism: Rattus norvegicus; test: Effect of specific activity of compound on biodistribution in rats heart after injection at the dose of 0.025 mg value expressed in average % dose per organ; value may range from 0.98 to 1.02; type: ADME, organism-based; conditions: in vivo; in short: as §1
[17] = organism: Rattus norvegicus; test: Effect of specific activity of compound on biodistribution in rats blood 1 hr after injection at the dose of 6.25 mg value expressed in average % dose per organ; value may range from 0.55 to 0.64; type: ADME, organism-based; conditions: in vivo; in short: as §1
[18] = organism: Rattus norvegicus; test: Effect of specific activity of compound on biodistribution in rats brain to blood ratio 1 hr after injection at the dose of 6.25 mg value expressed in % dose per gram ratio; type: ADME, organism-based; in short: as §1
[19] = Biodistribution of [125I]- compound in a monkey heart. 1 hr after intravenous injection. the value expressed in %dose/gram; conditions: simiiformes, in vivo
[20] = tested on: Rattus norvegicus; test: Biodistribution of I-125 labeled compound in rat thyroid, 1 hr after intravenous injection. value expressed in average % dose per organ; value may range from 0.17 to 0.23; type: ADME, organism-based, Thyroid gland; conditions: in vivo
[21] = Biodistribution of [123I]- compound in a monkey brain. 1 hr after intravenous injection. the value expressed in %dose/organ; type: ADME, organism-based; conditions: simiiformes, in vivo
[22] = organism: Rattus norvegicus; test: Effect of specific activity of compound on biodistribution in rats brain to blood ratio 1 hr after injection at the dose of 2.5 mg value expressed in % dose per gram ratio; type: ADME, organism-based; in short: as §1
[23] = Biodistribution of [125I]- compound in a monkey liver. 1 hr after intravenous injection. the value expressed in %dose/organ; conditions: simiiformes, in vivo
[24] = Biodistribution of [125I]- compound in a monkey lungs.1h after intravenous injection. the value expressed in%dose/organ; conditions: simiiformes, in vivo
[25] = organism: Rattus norvegicus; test: Effect of specific activity of compound on biodistribution in rats brain 1 hr after injection at the dose of 2.5 mg value expressed in average % dose per organ; value may range from 2.13 to 2.36; type: ADME, organism-based; conditions: in vivo; in short: as §1
[26] = organism: Rattus norvegicus; test: Effect of specific activity of compound on biodistribution in rats brain to blood ratio 1 hr after injection at the dose of 0.25 mg value expressed in % dose per gram ratio; type: ADME, organism-based; in short: as §1
[27] = tested on: Rattus norvegicus; test: Biodistribution of I-125 labeled compound in rat blood, 2 min after intravenous injection. value expressed in average % dose per organ; value may range from 2.42 to 2.84; type: ADME, organism-based; conditions: in vivo
[28] = Biodistribution of [125I]- compound in a monkey muscle. 1 hr after intravenous injection. the value expressed in %dose/gram; conditions: simiiformes, in vivo
[29] = tested on: Rattus norvegicus; test: Biodistribution of I-125 labeled compound in rat brain to blood ratio, 2 min after intravenous injection, value expressed in % dose per gram ratio; type: ADME, organism-based; in short: as §2
[30] = Biodistribution of [125I]- compound in a monkey brain to blood ratio 1 hr after intravenous injection. the value expressed in %dose/gram; conditions: simiiformes, in vivo
[31] = Biodistribution of [125I]- compound in a monkey muscle. 1 hr after intravenous injection. the value expressed in%dose/organ; conditions: simiiformes, in vivo
[32] = Biodistribution of [125I]- compound in a monkey brain. 1 hr after intravenous injection. the value expressed in %dose/gram; conditions: simiiformes, in vivo

Average dose per organ [1]: 0.38% | Average dose per organ [2]: 0.1% | Average dose per organ [3]: 0.65% | Dose per organ [4]: 2.39% | Average dose per organ [5]: 9.51% | Ratio [6]: 19.7% | Average dose per organ [7]: 16.7% | Average dose per organ [8]: 12.1% | Average dose per organ [9]: 0.16% | Average dose per organ [10]: 11.7% | Average dose per organ [11]: 1.47% | Dose per organ [12]: 5.39% | Average dose per organ [13]: 2.02% | Average dose per organ [14]: 1.11% | Dose per organ [15]: 1.53% | Average dose per organ [16]: 1% | Average dose per organ [17]: 0.61% | Ratio [18]: 43% | Dose/g [19]: 0.218% | Average dose per organ [20]: 0.19% | Dose per organ [21]: 3.18% | Ratio [22]: 37.3% | Dose per organ [23]: 19.7% | Dose per organ [24]: 33% | Average dose per organ [25]: 2.21% | Ratio [26]: 22.8% | Average dose per organ [27]: 2.63% | Dose/g [28]: 0.00491% | Ratio [29]: 7.35% | Ratio [30]: 17.5 | Dose per organ [31]: 17.3% | Dose/g [32]: 0.0349%
Compound: Cc1cc(I)cc(CNCCCN(C)C)c1O

From ChEMBL document CHEMBL1122426, “Radioiodine-labeled N,N-dimethyl-N'-(2-hydroxy-3-alkyl-5-iodobenzyl)-1,3-propanediamines for brain perfusion imaging” (J Med Chem, 1983)
